In paper PMC4303305 (Biochemistry, 2014):
“Also recorded” adds a separate entry of the source. Read-outs that look alike come from different tables or passages of the source.

Experiments:
[1] = Size-exclusion FPLC retention of nitrophorins, mutants and ligand complexes; type: physicochemical, Rhodnius prolixus; conditions: for dimer formation: under any conditions / at any pH
How it was run: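 Analytical run on Superdex75 at 4 °C in 100 mM sodium acetate, NaCl added to 220 mM total ionic strength. Protein at 1 mM was run at pH 5.0, 5.25, 5.5 and 5.75. Separately, protein from 1 to 0.025 mM was run at pH 5.0. Elution position compared with molecular weight standards.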

[2] = type: physicochemical, Rhodnius prolixus; conditions: pH 7.3; 0.88 mM; NO bound
How it was run: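 Recombinant nitrophorin refolded from inclusion bodies, reconstituted with excess hemin at pH 7.5, then purified by size-exclusion at pH 5.0. ¹H{¹⁵N} HSQC spectra recorded across pH: 0.2 mM protein at pH 5.0, 5.5 and 6.0; 0.8 mM at pH 6.5. pH 6.5 peaks assigned from pH 7.3 assignments, following cross-peaks through intermediate spectra. NO-bound sample run at 3.7 mM and after dilution to 0.88 mM.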

[3] = cited from earlier work
[4] = Stopped-flow kinetics of release of NO from the nitrophorins; type: binding, Rhodnius prolixus; conditions: 5–10 μM in 100 mM sodium phosphate buffer
How it was run: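 Stopped-flow measurement of NO release from NO-bound nitrophorins with native or M0-bearing N-termini. Dissociation Kd obtained at pH 5.0 and 7.5 in dilute solution, 5–10 μM protein in 100 mM sodium phosphate buffer.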

B1: NP1(K1A) (protein)
chain: ACTKNALAQTGFNKDKYFNGDVWYVTDYLDLEPDDVPKRYCAALAAGTASGKLKEALYHYDPKTQDTFYDVSELQEESPGKYTANFKKVEKNGNVKVDVTSGNYYTFTVMYADDSSALIHTCLHKGNKDLGDLYAVLNRNKDTNAGDKVKGAVTAASLKFSDFISTKDNKCEYDNVSLKSLLTK
[1]; pH 5.0
  monomer or dimer on the size-exclusion column: broad peak that encompasses the retention times expected for a dimer and a monomer
[1]; pH 5.0, NO added / bound
  monomer or dimer on the size-exclusion column: form dimers; also recorded: two peaks, the first of which is the dimer

B2: native N-terminal NP1: NP1 expressed with a leader sequence, giving the native N-terminus KCTK... (protein)
chain: KCTKNALAQTGFNKDKYFNGDVWYVTDYLDLEPDDVPKRYCAALAAGTASGKLKEALYHYDPKTQDTFYDVSELQEESPGKYTANFKKVEKNGNVKVDVTSGNYYTFTVMYADDSSALIHTCLHKGNKDLGDLYAVLNRNKDTNAGDKVKGAVTAASLKFSDFISTKDNKCEYDNVSLKSLLTK
modifications: left off: His6, C-terminal, kept
[1]; pH 5.0, NO added / bound
  monomer or dimer on the size-exclusion column: form dimers

B3: D30A (protein)
chain: ACTKNAIAQTGFNKDKYFNGDVWYVTDYLALEPDDVPKRYCAALAAGTASGKLKEALYHYDPKTQDTFYDVSELQVESLGKYTANFKKVDKNGNVKVAVTAGNYYTFTVMYADDSSALIHTCLHKGNKDLGDLYAVLNRNKDAAAGDKVKSAVSAATLEFSKFISTKENNCAYDNDSLKSLLTK
[1]; pH 5.0
  monomer or dimer on the size-exclusion column: monomers

B4: D30N (protein)
chain: ACTKNAIAQTGFNKDKYFNGDVWYVTDYLNLEPDDVPKRYCAALAAGTASGKLKEALYHYDPKTQDTFYDVSELQVESLGKYTANFKKVDKNGNVKVAVTAGNYYTFTVMYADDSSALIHTCLHKGNKDLGDLYAVLNRNKDAAAGDKVKSAVSAATLEFSKFISTKENNCAYDNDSLKSLLTK
[1]; pH 5.0
  monomer or dimer on the size-exclusion column: monomers

B5: A1K: site-directed mutant of NP4, M0 present (N-terminus MKCTK...) (protein)
chain: MKCTKNAIAQTGFNKDKYFNGDVWYVTDYLDLEPDDVPKRYCAALAAGTASGKLKEALYHYDPKTQDTFYDVSELQVESLGKYTANFKKVDKNGNVKVAVTAGNYYTFTVMYADDSSALIHTCLHKGNKDLGDLYAVLNRNKDAAAGDKVKSAVSAATLEFSKFISTKENNCAYDNDSLKSLLTK
[1]; pH 5.0
  monomer or dimer on the size-exclusion column: monomer

B6: K38A (protein)
chain: ACTKNAIAQTGFNKDKYFNGDVWYVTDYLDLEPDDVPARYCAALAAGTASGKLKEALYHYDPKTQDTFYDVSELQVESLGKYTANFKKVDKNGNVKVAVTAGNYYTFTVMYADDSSALIHTCLHKGNKDLGDLYAVLNRNKDAAAGDKVKSAVSAATLEFSKFISTKENNCAYDNDSLKSLLTK
[1]; pH 5.0
  monomer or dimer on the size-exclusion column: dimers

B7: R39A (protein)
chain: ACTKNAIAQTGFNKDKYFNGDVWYVTDYLDLEPDDVPKAYCAALAAGTASGKLKEALYHYDPKTQDTFYDVSELQVESLGKYTANFKKVDKNGNVKVAVTAGNYYTFTVMYADDSSALIHTCLHKGNKDLGDLYAVLNRNKDAAAGDKVKSAVSAATLEFSKFISTKENNCAYDNDSLKSLLTK
[1]; pH 5.0
  monomer or dimer on the size-exclusion column: dimers

B8: K125A (protein)
chain: ACTKNAIAQTGFNKDKYFNGDVWYVTDYLDLEPDDVPKRYCAALAAGTASGKLKEALYHYDPKTQDTFYDVSELQVESLGKYTANFKKVDKNGNVKVAVTAGNYYTFTVMYADDSSALIHTCLHAGNKDLGDLYAVLNRNKDAAAGDKVKSAVSAATLEFSKFISTKENNCAYDNDSLKSLLTK
[1]; pH 5.0
  monomer or dimer on the size-exclusion column: dimers

B9: K125E (protein)
chain: ACTKNAIAQTGFNKDKYFNGDVWYVTDYLDLEPDDVPKRYCAALAAGTASGKLKEALYHYDPKTQDTFYDVSELQVESLGKYTANFKKVDKNGNVKVAVTAGNYYTFTVMYADDSSALIHTCLHEGNKDLGDLYAVLNRNKDAAAGDKVKSAVSAATLEFSKFISTKENNCAYDNDSLKSLLTK
[1]; pH 5.0
  monomer or dimer on the size-exclusion column: dimers

B10: NP4-ImH: NP4 with imidazole bound (protein)
chain: ACTKNAIAQTGFNKDKYFNGDVWYVTDYLDLEPDDVPKRYCAALAAGTASGKLKEALYHYDPKTQDTFYDVSELQVESLGKYTANFKKVDKNGNVKVAVTAGNYYTFTVMYADDSSALIHTCLHKGNKDLGDLYAVLNRNKDAAAGDKVKSAVSAATLEFSKFISTKENNCAYDNDSLKSLLTK
[1]; pH 5.0
  monomer or dimer on the size-exclusion column: dimers

B11: NP4-NO: NP4 with nitric oxide bound to the heme (protein)
chain: ACTKNAIAQTGFNKDKYFNGDVWYVTDYLDLEPDDVPKRYCAALAAGTASGKLKEALYHYDPKTQDTFYDVSELQVESLGKYTANFKKVDKNGNVKVAVTAGNYYTFTVMYADDSSALIHTCLHKGNKDLGDLYAVLNRNKDAAAGDKVKSAVSAATLEFSKFISTKENNCAYDNDSLKSLLTK
[2]
  state of the dimer: still highly dimerized
[1]; pH 5.0
  monomer or dimer on the size-exclusion column: dimer

B12: Hm complex: NP4 with histamine bound to the heme iron (protein)
chain: ACTKNAIAQTGFNKDKYFNGDVWYVTDYLDLEPDDVPKRYCAALAAGTASGKLKEALYHYDPKTQDTFYDVSELQVESLGKYTANFKKVDKNGNVKVAVTAGNYYTFTVMYADDSSALIHTCLHKGNKDLGDLYAVLNRNKDAAAGDKVKSAVSAATLEFSKFISTKENNCAYDNDSLKSLLTK
[1]; all pH values, including those below 6.0
  monomer or dimer on the size-exclusion column: monomer
[1]; pH 5.0
  monomer or dimer on the size-exclusion column: monomer

B13: NP4 apoprotein: NP4 without heme (protein)
chain: ACTKNAIAQTGFNKDKYFNGDVWYVTDYLDLEPDDVPKRYCAALAAGTASGKLKEALYHYDPKTQDTFYDVSELQVESLGKYTANFKKVDKNGNVKVAVTAGNYYTFTVMYADDSSALIHTCLHKGNKDLGDLYAVLNRNKDAAAGDKVKSAVSAATLEFSKFISTKENNCAYDNDSLKSLLTK
[1]; pH 5.0
  monomer or dimer on the size-exclusion column: monomeric

B14: (M0)NP1: recombinant NP1 retaining methionine M0 at the N-terminus (MKCTK...) (protein)
chain: MKCTKNALAQTGFNKDKYFNGDVWYVTDYLDLEPDDVPKRYCAALAAGTASGKLKEALYHYDPKTQDTFYDVSELQEESPGKYTANFKKVEKNGNVKVDVTSGNYYTFTVMYADDSSALIHTCLHKGNKDLGDLYAVLNRNKDTNAGDKVKGAVTAASLKFSDFISTKDNKCEYDNVSLKSLLTK
[3]; column pH 7.5, measured at pH 8.0 rather than pH 7.5 (footnote a)
  NO Kd (NO dissociation): 2.2 ± 0.01 ^a s^–1
[3]; pH 5.0, ref 17
  NO Kd (NO dissociation): 0.20 ± 0.01 s^–1
[4]; pH 5.0
  NO Kd (NO dissociation): 0.426 ± 0.005 s^–1
[4]; pH 7.5
  NO Kd (NO dissociation): 2.32 ± 0.07 s^–1
[1]; pH 5.0
  monomer or dimer on the size-exclusion column: not a dimer
[1]
  dimer formation: do not form dimers
[1]; listed as recombinant NP1
  dimer formation: not a dimer at any pH

B15: (M0)NP1sym: (M0)NP1 containing the symmetrical heme, 2,4-dimethyldeuterohemin (protein, UniProt Q26239 24-207, looked up)
Nitrophorin-1: KCTKNALAQTGFNKDKYFNGDVWYVTDYLDLEPDDVPKRYCAALAAGTASGKLKEALYHYDPKTQDTFYDVSELQEESPGKYTANFKKVEKNGNVKVDVTSGNYYTFTVMYADDSSALIHTCLHKGNKDLGDLYAVLNRNKDTNAGDKVKGAVTAASLKFSDFISTKDNKCEYDNVSLKSLLTK
modifications: Met0; 2,4-dimethyldeuterohemin heme
[4]; pH 5.0
  NO Kd (NO dissociation): 0.218 ± 0.004 s^–1
[4]; pH 7.5
  NO Kd (NO dissociation): 2.66 ± 0.27 s^–1

B16: Nat. N-term NP1 ^c: native N-terminal NP1 (N-terminus KC...) (protein, UniProt Q26239 24-207, looked up)
Nitrophorin-1: KCTKNALAQTGFNKDKYFNGDVWYVTDYLDLEPDDVPKRYCAALAAGTASGKLKEALYHYDPKTQDTFYDVSELQEESPGKYTANFKKVEKNGNVKVDVTSGNYYTFTVMYADDSSALIHTCLHKGNKDLGDLYAVLNRNKDTNAGDKVKGAVTAASLKFSDFISTKDNKCEYDNVSLKSLLTK
[4]; pH 5.0
  NO Kd (NO dissociation): 0.032 ± 0.011 s^–1
[4]; pH 7.5
  NO Kd (NO dissociation): 1.11 ± 0.04 s^–1
